Measured values published in ChEMBL document CHEMBL3774373, “Activity and Predicted Nephrotoxicity of Synthetic Antibiotics Based on Polymyxin B” (J Med Chem, 2016).
Values after ≈ are worked out from the molar mass of the structure shown. Numbered stars: 1 amine (or outer) side, 2 acyl side, 3 side chain; on linkers, the order of the positions; unused ones are H or OH. Bridge positions count the residues as written; N and C are the ends. Square brackets hold non-standard residues; d marks the D form. Peptide text beside a SMILES is read from it. * marks the point of attachment. Benzoyl(4-Ph) = O=C(c1ccc(-c2ccccc2)cc1)*; NH(2-ClPh) = Clc1ccccc1N*; dDab = NCC[C@@H](N)C(=O)O; Octanoyl = CCCCCCCC(=O)*; Dab = NCC[C@H](N)C(=O)O; CO = O=C([*:1])[*:2]

Experiments:
[1] = tested on: Escherichia coli; assay: Antibacterial activity against Escherichia coli ATCC 25922 after 18 hrs by 2 fold serial dilution method; assay type: functional; details: ATCC 25922, 18 h
Summary of the method: (§1)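 Overnight cultures in nutrient or Mueller Hinton broth at 37 °C with shaking, diluted 50-fold into fresh MHB and grown 1.5–3 h to mid-log. Inoculum 5×10^5 CFU/mL in 2-fold serial dilutions, final range 32 to 0.015 μg/mL. MIC read visually after 18 h at 37 °C as the lowest concentration with no visible growth.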

[2] = tested on: Klebsiella pneumoniae; assay: Antibacterial activity against Klebsiella pneumoniae ATCC 13883 after 18 hrs by 2 fold serial dilution method; assay type: functional; details: ATCC 13883, 18 h; summary of the method: as §1
[3] = tested on: Klebsiella pneumoniae; assay: Antibacterial activity against multidrug resistant Klebsiella pneumoniae ATCC 700603 after 18 hrs by 2 fold serial dilution method; assay type: functional; details: Klebsiella pneumoniae, 700603, 18 h
Summary of the method: (§2)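 Overnight cultures at 37 °C in nutrient or Mueller Hinton broth with shaking were diluted 50-fold in MHB and grown 1.5–3 h to mid-log phase. The inoculum was 5×10^5 CFU/mL in MHB. Compounds were 2-fold serially diluted, final 32 to 0.015 μg/mL. After 18 h at 37 °C, the MIC was read visually as the lowest concentration with no visible growth.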

[4] = tested on: Klebsiella pneumoniae; assay: Antibacterial activity against Klebsiella pneumoniae ATCC BAA-2146 expressing NDM-1 after 18 hrs by 2 fold serial dilution method; assay type: functional; details: ATCC BAA-2146, 18 h; summary of the method: as §2
[5] = tested on: Acinetobacter baumannii; assay: Antibacterial activity against Acinetobacter baumannii ATCC 19606 after 18 hrs by 2 fold serial dilution method; assay type: functional; details: ATCC 19606, 18 h; summary of the method: as §1
[6] = tested on: Pseudomonas aeruginosa; assay: Antibacterial activity against Pseudomonas aeruginosa ATCC 27853 after 18 hrs by 2 fold serial dilution method; assay type: functional; details: ATCC 27853, 18 h; summary of the method: as §1
[7] = tested on: Pseudomonas aeruginosa; assay: Antibacterial activity against clinical isolate polymyxin resistant Pseudomonas aeruginosa FADDI-PA070 after 18 hrs by 2 fold serial dilution method; assay type: functional; details: FADDI-PA070, 18 h
Summary of the method: (§3)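 Polymyxin-resistant clinical isolates were grown overnight at 37 °C in NB or MHB with shaking, diluted 50-fold in MHB and grown 1.5–3 h to mid-log phase. The inoculum was 5×10^5 CFU/mL. Compounds were 2-fold broth serial dilutions, final 32 to 0.015 μg/mL; the polymyxin controls ran 128–0.06 μg/mL. The MIC was the lowest concentration with no visible growth after 18 h at 37 °C.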

[8] = tested on: Pseudomonas aeruginosa; assay: Antibacterial activity against clinical isolate polymyxin resistant Pseudomonas aeruginosa PA9704 after 18 hrs by 2 fold serial dilution method; assay type: functional; details: PA9704, 18 h; summary of the method: as §3
[9] = tested on: Acinetobacter baumannii; assay: Antibacterial activity against clinical isolate carbapenem and polymyxin resistant Acinetobacter baumannii Ptyela 100734512:2 after 18 hrs by 2 fold serial dilution method; assay type: functional; details: Ptyela 100734512:2, 18 h; summary of the method: as §3
[10] = tested on: Klebsiella pneumoniae; assay: Antibacterial activity against clinical isolate carbapenem and polymyxin resistant Klebsiella pneumoniae Koprana 100650661:1 after 18 hrs by 2 fold serial dilution method; assay type: functional; details: Koprana 100650661:1, 18 h; summary of the method: as §3
[11] = tested on: Klebsiella pneumoniae; assay: Antibacterial activity against clinical isolate carbapenem and polymyxin resistant Klebsiella pneumoniae 138-16357-20362 after 18 hrs by 2 fold serial dilution method; assay type: functional; details: 138-16357-20362, 18 h; summary of the method: as §3
[12] = Cytotoxicity against human HepG2 cells after 24 hrs by resazurin assay; assay type: cell-based; details: HepG2 cells
[13] = Cytotoxicity against HEK293 cells after 24 hrs by resazurin assay; assay type: cell-based; details: human, HEK293 cells
[14] = Cytotoxicity against HK2 cells assessed as LDH release by Western blot analysis; assay type: cell-based, HK-2; details: human, primary human renal proximal tubule epithelial cells; read-out: CC50
[15] = Cytotoxicity against HK2 cells assessed as GGT release by Western blot analysis; assay type: cell-based, HK-2; details: human, primary human renal proximal tubule epithelial cells; read-out: CC50
[16] = tested on: Staphylococcus aureus; assay: microbe, parasite or virus in culture; details: ATCC 25923, 18 h
[17] = Cytotoxicity against HK2 cells assessed as LDH release by Western blot analysis; details: human, hk-2
[18] = Cytotoxicity against primary human proximal tubule cells assessed as GGT release at 100 ug/mL by Western blot analysis
[19] = tested on: Pseudomonas aeruginosa; assay: Antibacterial activity against Pseudomonas aeruginosa after 16 to 20 hrs by 2 fold broth microdilution method; assay type: functional
[20] = tested on: Acinetobacter baumannii; assay: Antibacterial activity against Acinetobacter baumannii after 16 to 20 hrs by 2 fold broth microdilution method; assay type: functional
[21] = tested on: Escherichia coli; assay: Antibacterial activity against Escherichia coli after 16 to 20 hrs by 2 fold broth microdilution method; assay type: functional
[22] = tested on: Klebsiella pneumoniae; assay: Antibacterial activity against Klebsiella pneumoniae after 16 to 20 hrs by 2 fold broth microdilution method; assay type: functional
[23] = tested on: Escherichia coli; assay: Antibacterial activity against Escherichia coli; assay type: functional
[24] = tested on: Pseudomonas aeruginosa; assay: Antibacterial activity against Pseudomonas aeruginosa; assay type: functional
[25] = tested on: Staphylococcus aureus; assay: Antibacterial activity against Staphylococcus aureus; assay type: functional

Structure (SMILES) | MIC [1] [µg/mL] | MIC [2] [µg/mL] | MIC [3] [µg/mL] | MIC [4] [µg/mL] | MIC [5] [µg/mL] | MIC [6] [µg/mL] | MIC [7] [µg/mL] | MIC [8] [µg/mL] | MIC [9] [µg/mL] | MIC [10] [µg/mL] | MIC [11] [µg/mL] | CC50 at 24 h [12] [µM] | MIC [16] [µg/mL] | other results
CC(C)C[C@@H]1NC(=O)[C@@H](Cc2ccccc2)NC(=O)[C@H](CCN)NC(=O)[C@@H](NC(=O)[C@H](CCN)NC(=O)[C@@H](NC(=O)[C@H](CCN)NC(=O)c2ccc(-c3ccccc3)cc2)[C@@H](C)O)CCNC(=O)[C@H]([C@@H](C)O)NC(=O)[C@H](CCN)NC(=O)[C@H](CCN)NC1=O ({Benzoyl(4-Ph)}-[Dab]T[Dab][Dab][Dab][dF]L[Dab][Dab]T; lactam 4-C) | 0.5 (≈ 0.402 µM) | 0.5 (≈ 0.402 µM) | 1 (≈ 0.804 µM) | 0.5 (≈ 0.402 µM) | 0.5 (≈ 0.402 µM) | 1 (≈ 0.804 µM) | 8 (≈ 6.43 µM) | > 32 | 8 (≈ 6.43 µM) | > 32 | > 32 | 298 | > 32 | CC50 at 24 h [13]: 297 µM; CC50 [14]: > 128 µg/mL; CC50 [15]: > 128 µg/mL; Activity [17]: Non-toxic; Activity [18]: Non-toxic
CC(C)C[C@@H]1NC(=O)[C@@H](Cc2ccccc2)NC(=O)[C@H](CCN)NC(=O)[C@@H](NC(=O)[C@H](CCN)NC(=O)[C@@H](NC(=O)[C@H](CCN)NC(=O)Nc2ccccc2Cl)[C@@H](C)O)CCNC(=O)[C@H]([C@@H](C)O)NC(=O)[C@H](CCN)NC(=O)[C@H](CCN)NC1=O ({NH(2-ClPh)-CO}-[Dab]T[Dab][Dab][Dab][dF]L[Dab][Dab]T; lactam 4-C) | 1 (≈ 0.822 µM) | 2 (≈ 1.64 µM) | 2 (≈ 1.64 µM) | 4 (≈ 3.29 µM) | 1 (≈ 0.822 µM) | 0.5 (≈ 0.411 µM) | > 32 | > 32 | > 32 | > 32 | > 32 | > 300 | > 32 | MIC90 [19]: 2 µg/mL (≈ 1.64 µM); MIC90 [20]: 4 µg/mL (≈ 3.29 µM); MIC90 [21]: 2 µg/mL (≈ 1.64 µM); MIC90 [22]: 4 µg/mL (≈ 3.29 µM)
CC(C)C[C@@H]1NC(=O)[C@@H](Cc2ccccc2)NC(=O)[C@H](CCN)NC(=O)[C@@H](NC(=O)[C@@H](CCN)NC(=O)[C@@H](NC(=O)[C@H](CCN)NC(=O)Nc2ccccc2Cl)[C@@H](C)O)CCNC(=O)[C@H]([C@@H](C)O)NC(=O)[C@H](CCN)NC(=O)[C@H](CCN)NC1=O ({NH(2-ClPh)-CO}-[Dab]T[dDab][Dab][Dab][dF]L[Dab][Dab]T; lactam 4-C) | 1 (≈ 0.822 µM) | 0.5 (≈ 0.411 µM) | 0.5 (≈ 0.411 µM) | 1 (≈ 0.822 µM) | 2 (≈ 1.64 µM) | 0.5 (≈ 0.411 µM) | 16 (≈ 13.1 µM) | > 32 | > 32 | > 32 | > 32 | > 300 | > 32 | 
CC(C)C[C@@H]1NC(=O)[C@@H](Cc2ccccc2)NC(=O)[C@H](CCN)NC(=O)[C@@H](NC(=O)[C@@H](CO)NC(=O)[C@@H](NC(=O)[C@H](CCN)NC(=O)Nc2ccccc2Cl)[C@@H](C)O)CCNC(=O)[C@H]([C@@H](C)O)NC(=O)[C@H](CCN)NC(=O)[C@H](CCN)NC1=O ({NH(2-ClPh)-CO}-[Dab]T[dS][Dab][Dab][dF]L[Dab][Dab]T; lactam 4-C) | 32 (≈ 26.6 µM) | 32 (≈ 26.6 µM) | 16 (≈ 13.3 µM) | > 32 | > 32 | 8 (≈ 6.65 µM) | > 32 | > 32 | > 32 | > 32 | > 32 | > 300 | > 32 | 
CCCCCCCC(=O)N[C@H](C(=O)N[C@@H](CCN)C(=O)N[C@H]1CCNC(=O)[C@H]([C@@H](C)O)NC(=O)[C@H](CCN)NC(=O)[C@H](CCN)NC(=O)[C@H](CC(C)C)NC(=O)[C@@H](Cc2ccccc2)NC(=O)[C@H](CCN)NC1=O)[C@@H](C)O [Octanoyl Polymixin B nonapeptide] (Octanoyl-T[Dab][Dab][Dab][dF]L[Dab][Dab]T; lactam 3-C) | 1 (≈ 0.918 µM) | 1 (≈ 0.918 µM) | 2 (≈ 1.84 µM) | 2 (≈ 1.84 µM) | 2 (≈ 1.84 µM) | 0.5 (≈ 0.459 µM) | > 32 | > 32 | > 32 | > 32 | > 32 | > 300 | > 32 | MIC [23]: 0.03 µg/mL (≈ 0.0275 µM); MIC [24]: 4 µg/mL (≈ 3.67 µM); MIC [25]: > 16 µg/mL
